Test results from ChEMBL document CHEMBL4257443, “The discovery of a potent Nav1.3 inhibitor with good oral pharmacokinetics” (Medchemcomm, 2017).
Active and inactive are the calls of the source. No cut-off for these calls is given here.

Columns and labels:
[1] = system: Rattus norvegicus; test: Prodrug conversion in po dosed rat assessed as formation of N-(3-chloro-4-(trifluoromethoxy)benzyl)-3-fluoro-4-(N-thiazol-2-ylsulfamoyl)benzamide; assay type: ADME, organism-based; conditions: in vivo
[2] = system: Cynomolgus monkey; test: Toxicity in cynomolgus monkey assessed as change in heart rate at 30 mg/kg; assay type: organism-based, Macaca fascicularis; conditions: in vivo
[3] = system: Cynomolgus monkey; test: Toxicity in cynomolgus monkey assessed as change in systolic blood pressure at 30 mg/kg; assay type: organism-based, Macaca fascicularis; conditions: in vivo
[4] = system: Cynomolgus monkey; test: Toxicity in cynomolgus monkey assessed as change in diastolic blood pressure at 30 mg/kg; assay type: organism-based, Macaca fascicularis; conditions: in vivo
[5] = system: Cynomolgus monkey; test: Toxicity in cynomolgus monkey assessed as effect on ECG parameters at 30 mg/kg; assay type: organism-based, Macaca fascicularis; conditions: in vivo
[6] = system: Cynomolgus monkey; test: Toxicity in cynomolgus monkey assessed as change in left ventricular pressure parameters at 30 mg/kg; assay type: organism-based, Macaca fascicularis; conditions: in vivo
[7] = system: Rattus norvegicus; test: Antipain activity in tibial nerve transection surgery model of rat assessed as reduction of noxious pinch evoked activity at 3 to 10 mg/kg administered as iv bolus dose measured every 15 mins for 30 mins; assay type: functional, organism-based
Outline: (§1)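 Rats had tibial nerve transection 2–3 weeks before recording. Under isoflurane anaesthesia (5% in O2) in a stereotaxic frame, body temperature was held at 37 °C and L4-5 spinal segments were exposed by laminectomy. After stable baseline responses, compound was given as an IV bolus, with effects assessed every 15 min for up to 30 min per dose. Treatment was randomised and blinded, and dry blood spots were taken for plasma exposure.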

[8] = system: Rattus norvegicus; test: Antipain activity in tibial nerve transection surgery model of rat assessed as reduction of innocuous brush evoked activity at 3 to 10 mg/kg administered as iv bolus dose measured every 15 mins for 30 mins; assay type: functional, organism-based; outline: as §1
[9] = system: Rattus norvegicus; test: Antipain activity in tibial nerve transection surgery model of rat assessed as reduction of mechanical punctate stimuli evoked activity at 3 to 10 mg/kg administered as iv bolus dose measured every 15 mins for 30 mins; assay type: functional, organism-based; outline: as §1
[10] = system: Rattus norvegicus; test: Antipain activity in tibial nerve transection surgery model of rat assessed as reduction of heat evoked activity at 3 to 10 mg/kg administered as iv bolus dose measured every 15 mins for 30 mins; assay type: functional, organism-based; outline: as §1

O=C(NCc1ccc(OC(F)(F)F)c(Cl)c1)c1ccc(S(=O)(=O)/N=c2\sccn2COP(=O)(O)O)c(F)c1
Drug metabolism [1]: Metabolite_Detected
Activity [2]: Non-Toxic
Activity [3]: Non-Toxic
Activity [4]: Non-Toxic
Activity [5]: Non-Toxic
Activity [6]: Non-Toxic
Activity [7]: Active
Activity [8]: inactive
Activity [9]: inactive
Activity [10]: inactive
